Experimental data from different studies.
Lines come from different studies, so protocols differ.
Effect on: cell growth or viability

CSc1nc(/N=C/c2cccc(O)c2)n(-c2ccc(C(=O)O)cc2)n1 — IC50 (RPE-1; MTT): 34.6 µM
NCCOc1cc(C(=O)Nc2cc(OCCN3CCCC3)c3ccccc3n2)nc(C(=O)Nc2cc(OCCN3CCCC3)c3ccccc3n2)c1 — IC50 (U2OS; ATP luminescence; 72 h): 0.2 µM
FC(F)(F)c1ccc(C(c2c[nH]c3ccccc23)c2c[nH]c3ccccc23)cc1 — IC50 (U2OS; ATP luminescence; 22 h): 12.6 µM
CC[C@@H](C)[C@H](N)C(=O)N1Cc2ccccc2C1 — IC50 (SKM-1; ATP luminescence; 48 h): 0.181 µM
CCCCc1ccc2[nH]c(NC(=O)OC)nc2c1 — IC50 (SCC-9; CCK-8; 72 h): 0.0769 µM
CSc1nc(/N=C/c2cc(Br)ccc2O)n(-c2ccc(C(=O)O)cc2)n1 — IC50 (RPE-1; MTT): 37.6 µM
CC(C)[C@H](N)C(=O)N1CCC[C@H]1B(O)O — IC50 (HEL; ATP luminescence; 48 h): > 60 µM
O=C(O)c1ccc(-n2nc(Oc3ccccc3)nc2/N=C/c2cc([N+](=O)[O-])ccc2O)cc1 — IC50 (RPE-1; MTT): 26.8 µM
COc1nc(OCc2cccc(-c3ccccc3)c2C)ccc1CNCCNC(C)=O — IC50 (HCT-8; MTT): 3.9 µM
COC(=O)c1ccc(-n2nc(SC)nc2N)cc1 — IC50 (RPE-1; MTT): 37.3 µM
CN1c2ccccc2C(=O)N2[C@H](C(=O)Nc3ccc(/C=C/C(=O)NO)cc3)Cc3c([nH]c4ccccc34)[C@@H]12 — IC50 (HEL): 0.34 µM
NCCCOc1cc(NC(=O)c2cc(Cl)cc(C(=O)Nc3cc(OCCCN)c4ccccc4n3)n2)nc2ccccc12 — IC50 (U2OS; ATP luminescence; 72 h): 0.3 µM
Nc1nc(Oc2ccccc2)nn1-c1ccc(C(=O)O)cc1 — IC50 (RPE-1; MTT): 25.7 µM
C#CCOc1cc(C(=O)Nc2cc(OCCN)c3ccccc3n2)nc(C(=O)Nc2cc(OCCN)c3ccccc3n2)c1 — IC50 (U2OS; ATP luminescence; 72 h): 4.9 µM
COc1cc(-c2ncn(/C=C\C(=O)OC(C)C)n2)cc(C(F)(F)F)c1 — IC50 (HEL; 72 h): 0.104 µM
COc1cc(OC)c2c(=O)cc(-c3ccc(N(C)C)cc3)oc2c1-c1c(OC)cc(OC)c2c(=O)cc(-c3ccc(N(C)C)cc3)oc12 — IC50 (HeLa; MTT; 48 h): 43.8 µM
CC(C)C[C@H](NC(=O)[C@H](Cc1ccccc1)NC(=O)c1cnccn1)B(O)O — IC50 (RL95-2; ATP luminescence): 0.012 µM
N[C@@H](CC(=O)N1CCN(C(c2ccc(F)cc2)c2ccc(F)cc2)CC1)C(=O)N1Cc2ccccc2C1 — IC50 (SKM-1; ATP luminescence; 48 h): 0.346 µM
CN(C)CCOc1cc(NC(=O)c2cc(Cl)cc(C(=O)Nc3cc(OCCN(C)C)c4ccccc4n3)n2)nc2ccccc12 — IC50 (U2OS; ATP luminescence; 72 h): 2.2 µM
CC(=O)Oc1ccc2c(c1)C(C)=CC(C)(C)N2Cc1ccccc1 — IC50 (PLC5; MTT; 72 h): 18 µM
CN(C)CCCOc1cc(NC(=O)c2cc(Cl)cc(C(=O)Nc3cc(OCCCN(C)C)c4ccccc4n3)n2)nc2ccccc12 — IC50 (U2OS; ATP luminescence; 72 h): 1.8 µM
CSc1nc(/N=C/c2cc(C)ccc2O)n(-c2ccc(C(=O)O)cc2)n1 — IC50 (RPE-1; MTT): 36 µM
COc1cc(C)c(-c2c(C)cc(OC)c3c(=O)cc(-c4ccc(N(C)C)cc4)oc23)c2oc(-c3ccc(N(C)C)cc3)cc(=O)c12 — IC50 (HeLa; MTT; 48 h): 1.4 µM
NCCCOc1cc(NC(=O)c2cc(OCc3c[nH]nn3)cc(C(=O)Nc3cc(OCCCN)c4ccccc4n3)n2)nc2ccccc12 — IC50 (U2OS; ATP luminescence; 72 h): > 40 µM
COc1cc(Nc2nccc(-c3cnn4nc(OC)ccc34)n2)cc(C(F)(F)F)c1 — IC50 (RL95-2; ATP luminescence): 1 µM
COc1cc(/C=N/c2nc(SC)nn2-c2ccc(C(=O)O)cc2)ccc1O — IC50 (RPE-1; MTT): 29.8 µM
NCCCOc1cc(NC(=O)c2cccc(C(=O)Nc3cc(OCCCN)c4ccccc4n3)n2)nc2ccccc12 — IC50 (U2OS; ATP luminescence; 72 h): 1.5 µM
COC(=O)C(C)n1c(C=O)ccc1CO (stereo not drawn) — IC50 (Hepa-1c1c7; crystal violet; 48 h): > 100 µM
COc1ccc(O)c(/C=N/c2nc(SC)nn2-c2ccc(C(=O)O)cc2)c1 — IC50 (RPE-1; MTT): 35.2 µM
CN(C)CCCOc1cc(NC(=O)c2cccc(C(=O)Nc3cc(OCCCN(C)C)c4ccccc4n3)n2)nc2ccccc12 — IC50 (U2OS; ATP luminescence; 72 h): 2.1 µM
